Bioassay records: PubChem, SRMLSC
This is one part of a sample in which hits are shown more often than they occur.
H69AR growth 86K – blocks growth of human H69AR lung tumor cells. H69AR lung tumor viability, ATP luminescence, 72 h; stronger effect = lower value. viability, % at 10 µM. 85,000 compounds, 6% hits;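 active = viability at or below 40%; inactive = viability above 40%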;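 also: multidrug resistant small cell line overexpressing MRP-1 efflux transporter; 100% = mean luminescence of untreated control wells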
PTEN del growth – growth suppressors of cells with PTEN tumor suppressor deletion | HCT116 PTEN-null viability, CellTiter-Glo, 60 h; stronger effect = lower value | AID 827 | 140,000 compounds, 1.2% hits | viability, % at 10 µM;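 active = viability at or below a set limit, 4 SD under the median of all tested compounds, cut at about 3.7% in these data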;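 also: PTEN knockout HCT116 line with beta catenin targeted HCT116 as companion control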
HUVEC prolif 384 – inhibitors of human endothelial cell proliferation. HUVEC proliferation, CellTiter-Glo luminescence, 72 h; stronger effect = lower value. viability, % at 10 µM (by protocol). 86,000 compounds, 1.1% hits. AID 648;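 active = viability at or below 30%; inactive = viability above 30%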;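 also: 100% = median luminescence of DMSO-only cell control wells on each plate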
bCat KO growth – beta-catenin-lacking colon tumor cell growth suppression. HCT116 beta-catenin knockout viability, CellTiter-Glo, 60 h; stronger effect = lower value. viability, % at 10 µM. 140,000 compounds, 1.5% hits. AID 818;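 active = viability at or under a set limit, the compound median less 4 SD, cut at about 6% in these data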;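 also: 0% = Hyamine 1622 control at 20 µM and 100% = untreated cell control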
Lung fibro prol – blocks proliferation of human lung fibroblasts; LL 47 human lung fibroblast viability, ATP luminescence; stronger effect = lower value; viability, % at 10 µM; 85,000 compounds, 1.1% hits; AID 719;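 active = viability at or below 50% in the single dose screen; inactive = viability above 50%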;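 also: compound exposure lasted 72 h before the ATP readout; 100% = median luminescence of untreated cell-only wells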
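Material: human LL 47 lung fibroblast cells; quantity: 1,150 cells/well; medium: IMEM plus 15% FBS; doses: 0.1% DMSO in all compound wells; timing: overnight attachment after seeding, then 72 h compound exposure at 37 °C; detection: CellTiter-Glo luminescence; measure: % viability of median cell-only signal; controls: cell-only wells, no compound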
An asterisk follows results filed as active; · = no result shown.

SMILES	H69AR growth 86K	PTEN del growth	HUVEC prolif 384	bCat KO growth	Lung fibro prol
N#Cc1c(NCCCO)nc(NCc2ccccc2)c2c1CCN(Cc1ccccc1)C2	42.6	59.9	70.2	72.7	85.8
CN(C)CCCn1c(SCC(=O)N2c3ccccc3Sc3ccccc32)nc2ccccc2c1=O	·	1.7*	·	1.6*	·
COc1cccc(-c2nc(-c3ccccn3)no2)c1OC	94.0	107.3	104.2	107.2	96.1
COC(=O)/C(=C\Nc1ccc(OC)cc1)NC(=O)c1ccc(Cl)cc1Cl	36.2*	76.9	74.6	64.8	88.4
COc1ccc(CNC(=S)NCc2ccc(OC(C)C)cc2)cc1	·	104.3	·	97.3	·
N#Cc1cc2c(nc1SCC(=O)Nc1sc3c(c1C#N)CCC3)CCCCCC2	10.6*	52.1	76.6	50.4	75.2
N#CC(=C1CCCC1)c1nc(-c2cc3ccccc3oc2=O)cs1	·	75.9	·	78.5	·
COc1ccc(C(=O)O/N=C/c2c(C(F)(F)F)nn(C)c2SCc2ccccc2Cl)cc1	·	12.7	·	4.2*	·
O=C(c1ccc(S(=O)(=O)c2ccccc2Cl)c([N+](=O)[O-])c1)N1CCN(Cc2ccccc2)CC1	·	9.2	·	4.9*	·
Cc1ccc(-c2nnc(SCC(=O)Nc3ccccc3N3CCOCC3)o2)cc1	94.7	93.1	106.1	96.9	96.3
Cn1c(=O)n(CCc2ccccc2)c(=O)c2c1nc1n2CCCN1CCc1ccccc1	92.4	15.7	3.7*	16.0	46.2*
CC(C)(C)c1ccc(CN2C3=NCCCN3c3ccccc32)cc1	14.6*	2.9*	61.4	3.9*	76.3
CC(C)c1ccc(O)c(NC(=O)c2ncn[nH]2)c1	82.4	92.0	97.1	94.9	100.1
O=c1[nH]c(=O)n(Cc2ccccc2)c2nc(-c3ccco3)cc(C(F)(F)F)c12	31.1*	51.0	43.8	75.4	58.3
CCOc1ccc(C)cc1S(=O)(=O)Nc1ccc(Cl)cn1	88.9	99.2	84.4	68.3	98.4
CC(C)Oc1ccc(C(=O)Nc2ccc(Cl)c(S(=O)(=O)Nc3ccc(Cl)cc3)c2)cc1	·	3.1*	·	3.1*	·
Cc1ccc(-c2nc3cnccn3c2Nc2ccc3c(c2)OCCO3)o1	65.4	100.2	95.5	93.4	98.2
COc1ccc(-n2cccc2/C=C/[N+](=O)[O-])cc1	·	2.8*	·	2.2*	·
CCOC(=O)c1c(C(=O)OCC)c(C)n(CCc2ccc(OC)c(OC)c2)c1C	·	97.9	·	86.4	·
COc1ccc(N2CCN(C(=O)CSc3nnc(-c4ccc5[nH]c(C)c(C)c5c4)o3)CC2)cc1	46.2	81.7	81.2	88.8	101.5
CCc1ccc(-n2c(Cn3nc(C(F)(F)F)cc3C)n[nH]c2=S)cc1	·	98.5	·	98.0	·
CCOC(=O)c1c(NC(C)=O)sc2c(OC)cccc12	83.7	72.6	95.6	74.0	97.1
CCOC(=O)c1c(NC(=O)CN2CCCCC2)sc2c1CCC(C=O)=C2Cl	·	32.8	·	62.3	·
CCOC(=O)CNC(=O)CSc1nc2cccnc2n1Cc1ccccc1	93.2	91.1	105.5	91.6	103.3
COc1ccc(/C=N/NC(=O)c2ccc(Cl)cc2)cc1Cn1cc(Cl)cn1	·	95.4	·	89.2	·
SMILES	H69AR growth 86K	PTEN del growth	HUVEC prolif 384	bCat KO growth	Lung fibro prol
CCOC(=O)CC1=C(C(=O)OCC)C(c2ccc(C)o2)C(C#N)=C(N)O1 (stereo not drawn)	103.0	95.7	107.6	86.0	93.8
N=c1n(CCN2CCCCC2)c2ccccc2n1CC(O)c1cccc(Br)c1 (stereo not drawn)	22.3*	11.0	64.7	12.3	46.4*
Cc1cnnn1-c1ccc(C(=O)CCl)cc1	0.0*	89.5	65.3	78.2	53.7
CN(C)CCCOc1ccc(C(C)(C)c2ccccc2)cc1	27.7*	30.9	33.8	34.4	78.7
Cc1cc(NC(=O)c2ccc3c(c2)C(=O)N(C2CCCCC2)C3=O)no1	26.9*	9.2	92.1	8.8	78.7
CCOC(=O)c1nn(-c2ccccc2C)c2nc(-c3ccc(C)cc3)c(C#N)c(=O)n12	·	68.8	·	62.0	·
Cc1cccc(N2CCN(S(=O)(=O)c3ccc(S(=O)(=O)N4CCCC4)cc3)CC2)c1C	16.0*	77.5	64.8	88.6	54.8
O=C(Nc1ccccc1)c1cccnc1NCCc1ccccc1	·	77.4	·	95.6	·
CCN(CC)C(=O)c1sc(NC(=O)c2ccc3c(c2)OCO3)c(C#N)c1C	94.4	101.4	92.9	97.9	100.2
C=CCN(C(=O)c1ccccc1)c1ccc(OC)cc1	23.5*	32.6	81.8	41.6	87.7
O=C1/C(=C/c2ccccc2)CSc2sccc21	87.9	100.4	94.0	96.1	97.2
COc1ccc(C2=NOC(C(=O)NCc3ccccc3)C2)cc1 (stereo not drawn)	44.5	81.8	62.0	69.2	83.4
CCCCOc1ccc(C(=O)N2CCC(C)CC2)cc1	100.5	105.6	108.4	94.5	100.0
O=C(CCCn1c(=O)c2sccc2n(CC(=O)OCc2ccccc2)c1=O)NCc1ccco1	92.3	88.2	87.3	88.8	95.9
Cc1cc(NC(=O)CSc2nc3cc4c(cc3c(=O)n2CCc2ccccc2)OCO4)no1	10.4*	58.9	15.6*	43.8	67.6
O=C(C1CC1)N1CCc2cc(Br)cc(S(=O)(=O)N3CCCCCC3)c21	37.1*	76.7	97.5	75.2	82.8
COC(=O)c1ccc2c(=O)n(CC3CCCO3)c(SCC(=O)Nc3ccccc3OC)nc2c1 (stereo not drawn)	83.3	66.3	85.8	77.3	112.9
C=CCn1c(SCC(=O)c2c(N)n(CCC)c(=O)n(C)c2=O)nc2sc(CC)cc2c1=O	7.7*	35.6	83.0	40.8	46.5*
CCOc1ccc(OCC)c(NC(=O)CN2CCN(c3cccc(C)c3)CC2)c1	71.2	92.7	105.8	87.6	97.6
CCOc1ccc(OCC)c(NC(=O)C2CCCN(S(=O)(=O)c3c(C)noc3C)C2)c1 (stereo not drawn)	19.2*	22.0	78.0	18.4	81.6
CCOC(=O)c1ccc(-n2c(C)ccc2C)cc1	·	14.7	·	19.4	·
O=C(c1ccco1)N1CCN(C(=O)c2cc(-c3ccncc3)nc3ccc(Br)cc23)CC1	38.6*	·	65.0	·	84.2
c1ccc(CNc2nc3ccccc3[nH]2)cc1	78.3	73.1	85.6	78.3	95.9
CCOc1ccccc1C(=O)Nc1cccc(-c2nnc(-c3ccccc3)o2)c1	8.7*	63.0	48.0	63.1	87.0
CCOC(=O)c1ccccc1NC(=O)c1c(O)c2ccccc2n(CC)c1=O	40.0*	72.7	110.6	69.3	101.9
COc1cccc(Oc2nnnn2-c2ccccc2)c1	·	105.8	89.0	97.3	98.5
CCc1nnc(NC(=O)c2oc3cc(C)c(C)cc3c2C)s1	·	64.0	·	70.6	·
Cn1c2ccccc2c(=O)c2c(=O)n(C3CCCCCC3)c(C3CCCCC3)nc21	·	2.5*	·	5.2*	·
